Laboratory results from publication PMC5650512 (Cell chemical biology, 2017).

Key:
AMPKα (p-Thr172) [1] = assay: AMPKα phosphorylation western blot, MDA-MB-231; type: cell-based; details: 1 µM; 24 hours
AMPKα (p-Thr172) [2] = assay: AMPKα Thr172 phosphorylation western blot, MCF-7; type: cell-based
MDA-MB-231 cells = assay: Mitochondrial membrane potential ΔΨm; type: cell-based
MCF-7 cells [3] = assay: Mitochondrial membrane potential ΔΨm; type: cell-based
Procedure, shortened: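 JC-1 arm: MCF-7 cells exposed to test compound (20 µM, 4 h), with or without pre-treatment with (±)-14,15-EET (1 µM). Red/green ratio quantified as mean ± S.D. (n=4). TMRE arm: 20,000 cells/well grown overnight, TMRE 500 nM for 30 min at 37 °C, two washes in PBS/0.2% BSA, read Ex 530/Em 590 nm. FCCP (10 µM, 30 min) background subtracted.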

MCF-7 cells [4] = assay: OCR and ECAR, XF Extracellular Flux Analyzer, MCF-7; type: cell-based
CYP2J2 = biological target: T1, CYP2J2 (Homo sapiens, UniProt P51589); assay: CYP2J2 AA epoxygenase activity; type: biochemical; details: data not shown
T1 sequence (P51589 1-502): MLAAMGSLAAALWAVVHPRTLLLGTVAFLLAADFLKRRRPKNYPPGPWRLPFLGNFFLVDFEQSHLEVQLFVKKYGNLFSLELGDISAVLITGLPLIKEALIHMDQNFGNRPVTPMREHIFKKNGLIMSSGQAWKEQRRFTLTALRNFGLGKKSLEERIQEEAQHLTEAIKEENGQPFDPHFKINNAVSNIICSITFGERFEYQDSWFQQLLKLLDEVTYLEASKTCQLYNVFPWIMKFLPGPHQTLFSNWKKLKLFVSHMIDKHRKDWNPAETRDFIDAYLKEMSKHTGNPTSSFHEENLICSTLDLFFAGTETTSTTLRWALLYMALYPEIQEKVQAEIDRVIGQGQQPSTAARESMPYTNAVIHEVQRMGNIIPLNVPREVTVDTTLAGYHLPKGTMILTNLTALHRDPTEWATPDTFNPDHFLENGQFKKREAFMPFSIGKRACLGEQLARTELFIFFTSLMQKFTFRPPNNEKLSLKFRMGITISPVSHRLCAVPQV

T47D cell line = assay: T47D cell growth; type: cell-based
CYP3A4 = CYP3A4 (Homo sapiens, UniProt P08684); assay: Microsomal CYP3A4-mediated EET biosynthesis; type: biochemical; details: IC50, inhibition of CYP3A4-mediated synthesis of (±)-14,15-EET, 30 minutes exposure
Sequence of CYP3A4 (P08684 whole entry): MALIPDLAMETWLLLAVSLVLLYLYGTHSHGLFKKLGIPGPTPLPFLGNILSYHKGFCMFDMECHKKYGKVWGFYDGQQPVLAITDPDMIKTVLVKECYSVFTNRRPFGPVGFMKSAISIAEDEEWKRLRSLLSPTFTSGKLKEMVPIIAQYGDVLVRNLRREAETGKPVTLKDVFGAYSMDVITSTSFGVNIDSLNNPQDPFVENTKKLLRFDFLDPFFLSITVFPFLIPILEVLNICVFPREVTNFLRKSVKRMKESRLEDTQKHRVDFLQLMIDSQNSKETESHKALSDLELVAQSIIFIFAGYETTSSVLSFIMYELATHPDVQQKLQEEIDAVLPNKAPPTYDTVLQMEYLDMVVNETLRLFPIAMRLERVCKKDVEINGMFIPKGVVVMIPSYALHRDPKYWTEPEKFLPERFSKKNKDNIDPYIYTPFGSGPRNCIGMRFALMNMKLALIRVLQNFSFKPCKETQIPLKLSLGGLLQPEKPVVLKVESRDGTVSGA

[5] = Plasma concentration after ip dosing; type: in vivo, mice; details: female, athymic nude (Foxn1nu/Foxn1nu), mouse, 4 mg/kg/day
MDA-MB-231 cell line = assay: MDA-MB-231 cell growth; type: cell-based
MCF-7 cells [6] = assay: Cellular ATP by luminescent assay; type: cell-based; details: 6 hours, 10% serum
Procedure, shortened: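 Cells seeded in 96-well plates and exposed to vehicle or test compound. Lysis solution added with 5 min orbital shaking, then luciferase/luminescent substrate; 10 min in the dark before reading luminescence. ATP was quantified against a standard curve of known ATP concentrations.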

[7] = test system: STAT3-Tyr705, p70 S6 Kinase-Thr389, mTOR-Ser2448, ERK1/2 phosphorylation; assay: Western blot time course of signaling proteins, MCF-7; type: cell-based; details: 20 µM
[8] = test system: MDA-MB-435/LCC6 cell line; assay: MDA-MB-435/LCC6 cell growth; type: cell-based; details: data not shown
MCF-7 cell line = assay: MCF-7 cell proliferation; type: cell-based; details: for Abrogation of biguanide growth inhibition by (±)-14,15-EET: (±)-14,15-EET 1 µM, MTT at 24 hours
[9] = test system: AMPKα in MDA-MB-231 tumors; assay: Signaling proteins in MDA-MB-231 xenograft tumors; set-up: species or system mice; details: in vivo
[10] = test system: MCF-7 mammary fat pad xenograft; assay: MCF-7 orthotopic mammary fat pad xenograft
[11] = test system: mTOR, PKC-ζ/λ, AMPKα in MCF-7 tumors; assay: Signaling proteins in MCF-7 xenograft tumors; type: in vivo, mice
MCF-7 cells [12] = assay: Cellular EET levels by LC-ESI/MRM/MS; type: cell-based; details: 5 mM, 6 hours; P<0.05 for each regioisomer
[13] = test system: cytochrome P450 reductase (CPR); assay: Rate of reduction of cytochrome c by CPR; type: biochemical
Procedure, shortened: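 Run in a quartz cuvette with 1 mL 0.3 M potassium phosphate, pH 8.3, containing cytochrome c (62 μM) and NADPH (50 μM). Reaction started by adding CPR (final 0.2 mg/mL). Absorbance at 550 followed in real time.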

[14] = metformin 2.5 or 5 mM, over 5 hours

For CCCCCC1OC1C/C=C\C/C=C\C/C=C\CCCC(=O)O (racemic) [(±)-14,15-EET, (±)-14,15-(5Z,8Z,11Z)-EET, reference compound], the “Effect on AMPK phosphorylation” value (AMPKα (p-Thr172) [1]) was “no effect”, the “Effect on pAMPKα (Thr172) phosphorylation” value (AMPKα (p-Thr172) [2]; 1 µM, 6 and 24 hours) was “suppression of pAMPKα phosphorylation” and the “Rescue of HBB-reduced ΔΨm by pre-treatment” value (MDA-MB-231 cells; exogenous (±)-14,15-EET, HBB 20 µM) was “partly rescued”. The “Effect on ΔΨm alone (JC-1)” value (MCF-7 cells [3]; 1 µM, relative to control) was “increased mitochondrial cross membrane potential” and the “Rescue of HBB-reduced ΔΨm by pre-treatment” value (MCF-7 cells [3]; (±)-14,15-EET 1 µM, HBB 20 µM) was “partly rescued”.

For CCCCCC1OC1CCCCCCC/C=C\CCCC(=O)O (racemic) [(±)-14,15-EEZE], the “Effect on AMPKα activation” value (AMPKα (p-Thr172) [2]; associated with OCR suppression) was “early activation”, the “Effect on ECAR” value (MCF-7 cells [4]; 1.0 µM) was “suppressed” and the “Effect on OCR” value (MCF-7 cells [4]; 1.0 µM) was “suppressed”.

In the case of NC(=O)c1ncn([C@@H]2O[C@H](CO)[C@@H](O)[C@H]2O)c1N [AICAR], the “Effect on ECAR” value (MCF-7 cells [4]; AICAR 100 µM) is reported as “increased” and the “Effect on OCR” value (MCF-7 cells [4]; AICAR 100 µM) is reported as “increased”.

For CCCCCCNC(=N)NC(=N)NCc1ccccc1 [HBB, N1-hexyl-N5-benzyl-biguanide], the “Inhibition of AA epoxygenase activity of CYP2J2” value (CYP2J2; microsomal) was “did not inhibit”, the “Abrogation of HBB growth inhibition by (±)-14,15-EET” value (T47D cell line) was “abrogated most of the HBB inhibition” and the “Effect on pAMPKα” value (AMPKα (p-Thr172) [2]; 20 µM) was “activated pAMPKα within 30 minutes”. The IC50 (CYP3A4) was 9.5 µM, the concentration at 1 h [5] was 530 nM and the “Abrogation of HBB growth inhibition by EETs” value (MDA-MB-231 cell line) was “failed to counteract HBB inhibition”. For the same molecule, the “Rescue from HBB inhibition by N-acetyl-cysteine (NAC)” value (MDA-MB-231 cell line) was “rescued by the antioxidant N-acetyl-cysteine (NAC)”, the “Effect on ΔΨm (JC-1)” value (MDA-MB-231 cells; 20 µM for 4 hours) was “rapid reduction of ΔΨm” and the “Reduction of ATP” value (MCF-7 cells [6]; HBB) was 30%. For the same molecule, the “Effect on mTOR, S6 kinase and ERK” value ([7]; by 24 hours, presence or absence of serum) was “Significant inhibition”, the “Effect on p70 S6 kinase” value ([7]; independent of serum starvation) was “rapid and transient activation of p70 S6 kinase at 30 minutes” and the “Effect on Stat3 phosphorylation” value ([7]; presence of serum) was “inhibited Stat3 phosphorylation”. The “Abrogation of HBB growth inhibition by EETs” value [8] was “failed to counteract HBB inhibition”, the “Effect on ΔΨm (JC-1)” value (MCF-7 cells [3]; 20 µM for 4 hours) was “rapid reduction of ΔΨm” and the “Effect on ΔΨm (TMRE, non-quenching conditions)” value (MCF-7 cells [3]; TMRE 500 nM) was “inhibit ΔΨm in a dose dependent fashion”. The “Potency of OCR inhibition compared to metformin” value (MCF-7 cells [4]) was > 250 fold, the “Effect on ECAR” value (MCF-7 cells [4]; HBB 20 and 40 µM) was “transient spike of ECAR, followed by inhibition without recovery” and the “Effect on OCR” value (MCF-7 cells [4]; HBB 20 and 40 µM) was “rapid, dose-dependent reduction of OCR within 15 minutes”. For the same molecule, the “Abrogation of HBB growth inhibition by EET analog C22” value (MCF-7 cell line) was “partially abrogated HBB inhibition”, the “Abrogation of biguanide growth inhibition by (±)-14,15-EET” value (MCF-7 cell line) was “part of the inhibition” and the “AMPKα activation in tumors” value [9] was “did activate AMPKα”. The “Tumor size vs. vehicle” value ([10]; 4 mg/kg/day, Gompertzian fitting P=0.0354) was “smaller than the vehicle-treated from day 8 onward”, the “Hepatic or cardiac toxicities by post-mortem histopathology” value ([10]; 6 mg/kg ip 4 days per week) was “no HBB-related hepatic or cardiac toxicities” and the Tumor size ([10]; 6 mg/kg ip 4 days per week (24 mg/kg/week), P=0.039) was “reduced tumor size”. The “Tumor weights at the end point relative to vehicle” value ([10]; 6 mg/kg ip 4 days per week, P=0.034) was “half”, the “Minimal effective dose (MED)” value ([10]; ip daily beginning the day after tumor cell implantation) was 4 mg/kg and the “Intratumoral PKC-ζ/λ phospho-threonine 410/403 (RPPA)” value ([11]; HBB 4 mg/kg/day vs. PBS, P=0.000119) was “reduction of PKC-ζ/λ phospho-threonine 410/403”. The “Intratumoral mTOR (RPPA)” value ([11]; HBB 4 mg/kg/day vs. PBS, P=4.06×10^−6) was “reduction of mTOR” and the “AMPKα activation in tumors” value ([11]; in vivo) was “failed to activate AMPKα”.

With CCCCNC(=N)NC(=N)N [buformin] the “Abrogation of biguanide growth inhibition by (±)-14,15-EET” value (MCF-7 cell line) was “part of the inhibition”.

For CN(C)C(=N)N=C(N)N [metformin], the “Intracellular EET levels” value (MCF-7 cells [12]) was “reduced”, the “Inhibition of AA epoxygenase activity of CYP2J2” value (CYP2J2; 0.75, […] or 3 mM) was “not inhibited” and the “Effect on cellular ATP” value (MCF-7 cells [6]; metformin, normalized to cell number) was “no effect”. For the same molecule, the “Effect on ECAR” value (MCF-7 cells [4]; [14]) was “transient ECAR spike, followed by suppression of ECAR”, the “Effect on OCR” value (MCF-7 cells [4]; [14]) was “marginal suppression of OCR” and the “Inhibition of transfer of electrons from CPR (rate of reduction of cytochrome c)” value [13] was “does not inhibit”. For the same molecule, the “Abrogation of biguanide growth inhibition by (±)-14,15-EET” value (MCF-7 cell line) was “abrogated most of the growth inhibition”.

With [H]/N=C(/N)N/C(=N/[H])NCCc1ccccc1 [phenformin] the “Abrogation of biguanide growth inhibition by (±)-14,15-EET” value (MCF-7 cell line) was “part of the inhibition”.
